NOD2 RIPK2 PPI: blocks binding of human NOD2 to RIPK2; O43353; CHO BLA complementation NOD2-RIPK2, CCF4 ratio; inhibition, % at 4.98 µM; 360,000 compounds, 0.38% hits; AID 624267; in the data active = inhibition above about 21%
XBP1 UPR activ: activators of adaptive arm of unfolded protein response (XBP1) | CHO-XBP1 luciferase reporter, IRE1-XBP1 UPR activation, luminescence; percent of tunicamycin response, DMSO as zero | activation, % at 20 µM | 330,000 compounds, 0.33% hits;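 active = versus positive control, 20 µM dose yields 30% or more activation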
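Test system: CHO-XBP1 luciferase reporter cells | Buffer or medium: Serum-containing F12 medium, 10% FBS | Schedule: 6 h compound exposure at 37 °C, 5% CO2 | Detection: Steady-Glo luciferase glow luminescence, 10 min after reagent addition | Read-out basis: Activation, % of tunicamycin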
CHOP UPR activ: activators of apoptotic arm of unfolded protein response (CHOP). CHO-CHOP luciferase reporter, UPR activation, luminescence; percent of tunicamycin response over DMSO baseline. activation, % at 10 µM. 330,000 compounds, 0.34% hits. AID 449763;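 active = at 10 µM dose, activation of 40% or more, normalized to positive control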
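Evaluation: % reporter activation, DMSO baseline versus tunicamycin full activation; System: CHO-CHOP luciferase reporter cell line; Input: 500 cells/well; Incubation: 6 h compound treatment, 37 °C; Measured by: Steady-Glo luciferase luminescence; Dosing: one dose, 10 µM in 0.5% DMSO; Buffer or medium: F12 medium, 10% FBS; Benchmarks: positive tunicamycin 10 µg/mL, negative DMSO alone.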
TLR9-MyD88 inh: blocks human TLR9 binding to MyD88 | 340,000 compounds, 0.21% hits | inhibition, % at 4.98 µM | AID 504734 | CHO BLA complementation TLR9-MyD88, CCF4 FRET ratio;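 active = inhibition above the mean over all tested compounds plus 3 SD, cut at about 21% in these data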
TLR4 MyD88 comp: TLR4-MyD88 interaction inhibition in cells; HeLa CL3-4 TLR4/MyD88 BLA complementation, FRET ratio; inhibition, % at 8.4 µM; 200,000 compounds, 0.18% hits; in the data active = inhibition above about 25%
Target sequence (O00206 whole entry, looked up): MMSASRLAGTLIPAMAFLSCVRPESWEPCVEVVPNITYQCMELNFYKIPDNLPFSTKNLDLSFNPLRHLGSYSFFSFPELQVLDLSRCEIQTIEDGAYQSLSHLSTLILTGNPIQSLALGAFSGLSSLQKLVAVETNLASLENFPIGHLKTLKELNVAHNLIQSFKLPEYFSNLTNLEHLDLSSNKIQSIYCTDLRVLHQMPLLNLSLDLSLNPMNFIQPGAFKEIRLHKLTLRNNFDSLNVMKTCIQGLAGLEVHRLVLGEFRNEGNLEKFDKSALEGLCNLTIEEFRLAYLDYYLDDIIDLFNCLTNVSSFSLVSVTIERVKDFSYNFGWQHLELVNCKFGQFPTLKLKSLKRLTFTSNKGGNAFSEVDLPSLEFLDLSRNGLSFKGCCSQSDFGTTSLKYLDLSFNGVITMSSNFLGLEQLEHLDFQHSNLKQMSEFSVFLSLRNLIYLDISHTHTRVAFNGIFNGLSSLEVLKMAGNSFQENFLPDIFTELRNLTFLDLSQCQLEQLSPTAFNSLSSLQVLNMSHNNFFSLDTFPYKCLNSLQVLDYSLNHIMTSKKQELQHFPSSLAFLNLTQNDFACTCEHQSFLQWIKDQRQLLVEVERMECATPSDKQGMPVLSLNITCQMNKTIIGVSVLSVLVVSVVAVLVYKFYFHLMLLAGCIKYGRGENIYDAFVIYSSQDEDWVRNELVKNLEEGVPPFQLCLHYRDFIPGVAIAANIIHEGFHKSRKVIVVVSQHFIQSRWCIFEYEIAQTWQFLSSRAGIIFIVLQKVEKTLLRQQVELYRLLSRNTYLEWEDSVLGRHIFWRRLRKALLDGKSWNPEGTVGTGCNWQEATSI
Target sequence (Q99836 whole entry, looked up): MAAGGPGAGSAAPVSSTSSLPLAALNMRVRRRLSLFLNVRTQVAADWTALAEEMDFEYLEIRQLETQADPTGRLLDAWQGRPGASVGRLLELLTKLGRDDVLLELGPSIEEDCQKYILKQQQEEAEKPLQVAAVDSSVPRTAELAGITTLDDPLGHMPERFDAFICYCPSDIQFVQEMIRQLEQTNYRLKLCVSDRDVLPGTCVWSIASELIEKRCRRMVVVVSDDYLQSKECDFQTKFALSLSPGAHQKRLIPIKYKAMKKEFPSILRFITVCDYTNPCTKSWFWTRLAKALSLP
CHOP inh: CHOP inhibition in unfolded protein response. inhibition, % at 10 µM. CHO-K1 CHOP-promoter luciferase, tunicamycin-induced, 15-18 h. 220,000 compounds, 3.8% hits;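 active = compounds that reduced the stress-induced luciferase reporter signal by more than about 70% of percent inhibition, limit read from the data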
NOD2-RIPK2 conf: NOD2-RIPK2 interaction inhibition confirmed | inhibition, % at 4.98 µM | shares compounds with NOD2 RIPK2 PPI | AID 624370 | CHO cells, NOD2-RIPK2 BLA complementation, CCF4 FRET | 1,200 compounds, 70% hits;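 active = mean inhibition across replicates above a set limit taken from the earlier primary screen, cut at about 21% in these data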
BLA counter: counter-screen for NOD2-RIPK2 interaction inhibitors: BLA reporter | shares compounds with NOD2 RIPK2 PPI | CHO BLA reporter, CCF4 FRET ratio, counterscreen | inhibition, % at 4.98 µM | 1,200 compounds, 57% hits | AID 624371;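 active = mean inhibition above the low-control mean inhibition plus three low-control SD, cut at about 11% in these data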
Large screens that a line does not name were inactive (follow-up assays come after a bar, where shown); ! = not confirmed by another sample. This excerpt belongs to a sample that is enriched for hits.

CC1=NN(c2nc3ccccc3[nH]2)C(=O)C1Cc1ccccc1 (centres undefined)	none (no result: TLR9-MyD88 inh, TLR4 MyD88 comp)
O=c1c2c3nc4ccccc4nc3n(/N=C/c3ccco3)c2ncn1CCC1=CCCCC1	none (no result: TLR4 MyD88 comp, CHOP inh)
CCc1nc2c(OCc3ccc(F)c(F)c3)cccn2c1N(C)C(=O)C1CC1	none (no result: XBP1 UPR activ, CHOP UPR activ, TLR9-MyD88 inh, TLR4 MyD88 comp, CHOP inh)
COCC(=O)Nc1nc2n(n1)C(c1ccccc1)CC(c1ccc(OC)cc1)N2 (centres undefined)	NOD2 RIPK2 PPI 28 | NOD2-RIPK2 conf 26 | BLA counter 26
O=C(OCC(=O)N1CCN(c2ccccc2)CC1)c1cc(F)c(F)cc1Cl	NOD2 RIPK2 PPI 21 (no result: XBP1 UPR activ, CHOP UPR activ, TLR4 MyD88 comp, CHOP inh) | NOD2-RIPK2 conf inactive | BLA counter inactive
O=C(Cc1ccc(Cl)cc1)Nc1cccc(S(=O)(=O)N2CCCCC2)c1	none (no result: TLR4 MyD88 comp, CHOP inh)
CC(=O)c1cccc(S(=O)(=O)NCCC(=O)O)c1	none
Cn1c(SCC(=O)NNC(=O)Nc2ccccc2)nnc1-c1ccccc1	NOD2 RIPK2 PPI 24 (no result: TLR4 MyD88 comp) | NOD2-RIPK2 conf inactive | BLA counter inactive
CCc1ccc(C(O)c2ncc(-c3cccc(OC)c3)[nH]2)cc1 (centres undefined)	none (no result: XBP1 UPR activ, CHOP UPR activ, TLR9-MyD88 inh, TLR4 MyD88 comp, CHOP inh)
Cc1ccccc1NC(=O)c1ccccc1N(C)S(=O)(=O)c1ccccc1	none (no result: TLR4 MyD88 comp, CHOP inh)
O=C1/C(=C/c2ccc(Br)cc2)Oc2cc(O)ccc21	NOD2 RIPK2 PPI 25 (no result: TLR4 MyD88 comp, CHOP inh) | NOD2-RIPK2 conf 37 | BLA counter 42
CC(C)(C)[C@H](N)C(=O)N[C@H]1CCC2C3CC=C4C[C@@H](O)CC[C@]4(C)C3CC[C@@]21C (some centres undefined)	NOD2 RIPK2 PPI 21 (no result: TLR4 MyD88 comp, CHOP inh) | NOD2-RIPK2 conf 22 | BLA counter inactive
CC1=NNC(=O)/C1=C\c1cn(-c2ccccc2)nc1-c1cccs1	NOD2 RIPK2 PPI 60, CHOP inh 110 | NOD2-RIPK2 conf 66 | BLA counter inactive
O=C(/C=C/c1cccnc1)/C=C/c1cccnc1	NOD2 RIPK2 PPI 23, CHOP inh 97 (no result: XBP1 UPR activ, CHOP UPR activ, TLR4 MyD88 comp) | NOD2-RIPK2 conf 48 | BLA counter inactive
CCOC(=O)c1c(SCCN2CCCC2)n(-c2ccccc2)c(=S)n(-c2ccccc2)c1=O	NOD2 RIPK2 PPI 89 (no result: XBP1 UPR activ, CHOP UPR activ, TLR4 MyD88 comp, CHOP inh) | NOD2-RIPK2 conf 86 | BLA counter inactive
CC1C(=O)N2CCCc3cc(S(=O)(=O)N4CCN(c5cccc(Cl)c5)CC4)cc1c32 (centres undefined)	none (no result: TLR4 MyD88 comp, CHOP inh)
O=C(NCc1ccccc1)c1nc(S(=O)(=O)Cc2ccccc2)ncc1Cl	NOD2 RIPK2 PPI 53, CHOP UPR activ 105 (no result: TLR4 MyD88 comp, CHOP inh) | NOD2-RIPK2 conf 54 | BLA counter 14
CCOc1ccc(S(=O)(=O)Nc2ccc(C(=O)NCC(c3ccco3)N(C)C)cc2)cc1 (centres undefined)	NOD2 RIPK2 PPI 25 (no result: TLR4 MyD88 comp, CHOP inh) | NOD2-RIPK2 conf inactive | BLA counter inactive
CCCCNc1c(-c2ccc(-c3cccc(Cl)c3)cc2)nc2ccccn12	NOD2 RIPK2 PPI 22! (no result: TLR4 MyD88 comp, CHOP inh) | NOD2-RIPK2 conf inactive | BLA counter 16
NC(=NC(=O)c1ccccc1)N1CCN(C(c2ccccc2)c2ccccc2)CC1	none (no result: TLR4 MyD88 comp)
CC(=O)N1CCN(c2ccc(NC(=O)c3ccc([N+](=O)[O-])o3)cc2Cl)CC1	NOD2 RIPK2 PPI 28, CHOP UPR activ 73 (no result: TLR4 MyD88 comp, CHOP inh) | NOD2-RIPK2 conf 27 | BLA counter inactive
CCCN1CCC(NC(=S)Nc2cccc(Cl)c2Cl)CC1	none
CCCCNC(=S)Nc1ccc(-c2nc3ccc(C)cc3s2)cc1	NOD2 RIPK2 PPI 23 | NOD2-RIPK2 conf inactive | BLA counter inactive
COc1ccc(NC(=O)C2CCCN2C(=O)Oc2ccccc2)cc1 (centres undefined)	none
COc1ccc(OC)c(NC(=O)c2c(NC(=O)CNCc3ccco3)sc3c2CCC3)c1	none
CCc1c(C(=O)OCc2ccccc2)[nH]c(C)c1C	none (no result: TLR4 MyD88 comp)
Cc1[nH]c2ccccc2c1CC#N	none (no result: TLR4 MyD88 comp)
Cc1ccccc1Nc1nc(N)nc(CSc2nc3ccccc3c(=O)n2C)n1	none
Cc1ccc(C)c(S(=O)(=O)N2CCCC2CNC(=O)C(=O)NCc2ccccc2C)c1 (centres undefined)	none (no result: TLR4 MyD88 comp, CHOP inh)

Compound activity from PubChem BioAssay.
